Data: ChEMBL document CHEMBL4725434, “Discovery of Selective, Covalent FGFR4 Inhibitors with Antitumor Activity in Models of Hepatocellular Carcinoma” (ACS Med Chem Lett, 2020)
Active and inactive are the calls of the source. The rule behind the calls is not given here.

Key:
[1] = Half life in mouse at 10 mg/kg, po; assay type: ADME, organism-based; conditions: in vivo
[2] = Half life in rat at 3 mg/kg, iv; assay type: ADME, organism-based; conditions: in vivo
[3] = AUC in rat at 10 mg/kg, po; assay type: ADME, organism-based; parameters: dose 10 mg/kg; conditions: in vivo
[4] = AUC in cynomolgus monkey at 3 mg/kg, iv; assay type: ADME, organism-based, Macaca fascicularis; parameters: dose 3 mg/kg; conditions: in vivo
[5] = Half life in rat at 10 mg/kg, po; assay type: ADME, organism-based; conditions: in vivo
[6] = Clearance in cynomolgus monkey at 3 mg/kg, iv; assay type: ADME, organism-based, Macaca fascicularis; conditions: in vivo
[7] = Oral bioavailability in cynomolgus monkey at 10 mg/kg; assay type: ADME, organism-based, Macaca fascicularis; conditions: in vivo
Huh-7 [8] = test: Antitumor activity against human Huh7 cells xenografted in po dosed SCID mouse sorafenib-resistance established model assessed as tumor regression at 100 mg/kg, po bid for 11 days relative to untreated control; conditions: time 11.0 day
[9] = Half life in cynomolgus monkey at 10 mg/kg, po; assay type: ADME, organism-based, Macaca fascicularis; conditions: in vivo
[10] = AUC in cynomolgus monkey at 10 mg/kg, po; assay type: ADME, organism-based, Macaca fascicularis; parameters: dose 10 mg/kg; conditions: in vivo
[11] = Oral bioavailability in mouse at 10 mg/kg; assay type: ADME, organism-based; conditions: in vivo
Huh-7 [12] = test: Antitumor activity against human Huh7 cells xenografted in po dosed SCID mouse sorafenib-resistance established model assessed as tumor regression at 30 mg/kg, po bid for 11 days relative to untreated control; conditions: time 11.0 day
[13] = Cmax in rat at 10 mg/kg, po; assay type: ADME, organism-based; parameters: route oral, dose 10 mg/kg; conditions: in vivo
[14] = Volume of distribution at steady state in cynomolgus monkey at 3 mg/kg, iv; assay type: ADME, organism-based, Macaca fascicularis; conditions: in vivo, read-out: Vdss
[15] = AUC in mouse at 3 mg/kg, iv; assay type: ADME, organism-based; parameters: dose 3 mg/kg; conditions: in vivo
[16] = Volume of distribution at steady state in rat 3 mg/kg, iv; assay type: ADME, organism-based; conditions: in vivo, read-out: Vdss
[17] = Volume of distribution at steady state in mouse at 3 mg/kg, iv; assay type: ADME, organism-based; conditions: in vivo, read-out: Vdss
[18] = Half life in mouse at 3 mg/kg, iv; assay type: ADME, organism-based; conditions: in vivo
[19] = Oral bioavailability in rat 10 mg/kg; assay type: ADME, organism-based; conditions: in vivo
[20] = Cmax in mouse at 10 mg/kg, po; assay type: ADME, organism-based; parameters: route oral, dose 10 mg/kg; conditions: in vivo
FGFR4 (Homo sapiens) = test: In vivo receptor occupancy at FGFR4 in human Huh7 cells xenografted SCID mouse orthotopic model at 100 mg/kg, po qd after 10 hrs relative to control
[21] = Clearance in mouse at 3 mg/kg, iv; assay type: ADME, organism-based; conditions: in vivo
[22] = Half life in cynomolgus monkey at 3 mg/kg, iv; assay type: ADME, organism-based, Macaca fascicularis; conditions: in vivo
Hep 3B2 = test: Antitumor activity against human Hep3B cells xenografted in SCID mouse orthotopic model assessed as inhibition of tumor regression at 100 mg/kg, po bid measured after 28 days relative to control; conditions: time 28.0 day
[23] = Clearance in rat at 3 mg/kg, iv; assay type: ADME, organism-based; conditions: in vivo
[24] = AUC in rat at 3 mg/kg, iv; assay type: ADME, organism-based; parameters: dose 3 mg/kg; conditions: in vivo
[25] = AUC in mouse at 10 mg/kg, po; assay type: ADME, organism-based; parameters: dose 10 mg/kg; conditions: in vivo
Huh-7 [26] = test: Antitumor activity against human Huh7 cells xenografted in po dosed SCID mouse sorafenib-resistance established model assessed as tumor regression measured after 11 days relative to untreated control; assay type: functional, organism-based; conditions: time 11.0 day
In short: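 Huh7 tumors grown subcutaneously in SCID mice were made sorafenib-resistant by oral sorafenib at 100 mg/kg daily for […]. Oral dosing was then given at 10, 30 or 100 mg/kg BID for 11 days. Sorafenib 100 mg/kg once daily was the comparator arm. Read-out was tumor growth as %ΔT/ΔC.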

half-life [1]: 1.8 h
t1/2 [2]: 2.1 h
AUC [3]: 2230 ng·h/mL
AUC [4]: 6420 ng·h/mL
half-life [5]: 3.2 h
clearance [6]: 8.4 mL/min/kg
bioavailability [7]: 27%
half-life [9]: 2 h
AUC [10]: 5660 ng·h/mL
bioavailability [11]: 20%
Cmax [13]: 588 ng/mL
Vd [14]: 1.1 L/kg
AUC [15]: 2910 ng·h/mL
Vd [16]: 0.3 L/kg
Vd [17]: 0.63 L/kg
t1/2 [18]: 2.1 h
bioavailability [19]: 12%
Cmax [20]: 423 ng/mL
clearance [21]: 17.2 mL/min/kg
t1/2 [22]: 4.8 h
clearance [23]: 9 mL/min/kg
AUC [24]: 5610 ng·h/mL
AUC [25]: 2960 ng·h/mL
Compound: C=CC(=O)N[C@H]1COC[C@H]1Nc1ncc2cc(-c3c(Cl)c(OC)cc(OC)c3Cl)c(=O)n(C)c2n1
Activity (Huh-7 [8]): Active
Activity (Huh-7 [12]): Active
Activity (FGFR4 (Homo sapiens)): >80%
Activity (Hep 3B2): Active
Activity (Huh-7 [26]): inactive
